# OX1R antag-1: blocks the human orexin 1 receptor | O43613 | OX1R-expressing cells, FRET antagonist read-out | inhibition, % at 6.6 µM | 330,000 compounds, 1.8% hits | AID 485270; in the data active = inhibition mostly above about 38%, no sharp cut-off; inactive = mostly below about 40%
# Target sequence (O43613 whole entry, looked up): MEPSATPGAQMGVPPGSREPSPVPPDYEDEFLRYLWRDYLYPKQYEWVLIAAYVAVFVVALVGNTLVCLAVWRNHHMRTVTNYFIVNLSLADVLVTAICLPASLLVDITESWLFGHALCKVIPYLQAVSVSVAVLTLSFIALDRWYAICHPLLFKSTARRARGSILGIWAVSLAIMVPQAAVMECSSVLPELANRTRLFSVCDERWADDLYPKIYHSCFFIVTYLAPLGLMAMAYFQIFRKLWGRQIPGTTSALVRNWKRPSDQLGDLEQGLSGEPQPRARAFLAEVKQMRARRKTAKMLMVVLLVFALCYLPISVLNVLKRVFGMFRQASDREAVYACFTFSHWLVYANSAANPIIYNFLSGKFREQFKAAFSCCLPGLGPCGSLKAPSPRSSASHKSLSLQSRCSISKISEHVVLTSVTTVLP
# GPR7 antag: blocks human GPR7 receptor signaling. inhibition, % at 4.4 µM. AID 1861. 290,000 compounds, 1.1% hits. P48145. GPR7-expressing cells, fluorescence antagonist assay; in the data active = inhibition above about 16%, passing the limit was not always enough;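 note: cells stimulated with the agonist NPW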
# TAAR1 ag: agonists of human TAAR1; Q96RJ0; CHO RD-HGA16 TAAR1, Fluo-8 calcium fluorescence; vehicle wells 0%, saturating PEA agonist 100%; activation, % at 3 µM; 360,000 compounds, 0.99% hits; AID 624467;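 active = activation above the mean activation of all test compounds in the run plus 3 SD, cut at about 38% in these data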
#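 Benchmarks: low control DMSO, high control PEA (EC100); System: CHO RD-HGA16 cells carrying human TAAR1 plus Gα16; Detection: Fluo-8 fluorescence, 5 s baseline then 140 s kinetic read; Schedule: 17-24 h plating, Fluo-8 75 min 37 °C, 30 min RT; Read-out basis: % activation from peak over basal fluorescence ratio, DMSO-to-PEA scaled.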
# OX1R antag-2: human HCRTR1 antagonism. 330,000 compounds, 0.43% hits. CHO/OX1R cells, Fluo-8 calcium fluorescence, orexin A. inhibition, % at 5 µM;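 active = inhibition above its plate's threshold, mean inhibition of all tested compounds on the plate plus 3 SD, cut at about 37% in these data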
# TAAR1 antagonist: human TAAR1 antagonism; Q96RJ0; inhibition, % at 3 µM; CHO RD-HGA16 TAAR1, Fluo-8 calcium fluorescence, antagonist; AID 624466; 360,000 compounds, 1.5% hits;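 active = inhibition above a per-plate cutoff, the mean inhibition of test compounds on that plate plus 3 SD, cut at about 49% in these data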
#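 Test system: hTAAR1-expressing CHO RD-HGA16 cells, Gα16-coupled; Probe or stimulus: EC80 β-phenethylamine stimulus; Compound dosing: single nominal final test compound concentration of 3 µM; Timing: 140 s kinetic read after compound, 140 s after agonist; Signal: Fluo-8 calcium-sensitive fluorescence; Measure: % inhibition of agonist calcium response; Controls: DMSO and EC80 PEA controls.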
# CHO parental Ca: counter-screen: ATP calcium response change in parental CHO cells; 330,000 compounds, 0.63% hits; parental CHO-K1, ATP-induced calcium, Fluo-8 fluorescence; inhibition, % at 5.6 µM; AID 463079;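 active = inhibition above that plate's mean sample inhibition plus 3 SD, cut at about 26% in these data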
#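 test system = CHO parental line | reagent = ATP stimulus | measured by = intracellular calcium via Fluo-8 no-wash fluorescent dye | control set = ATP and no-ATP DMSO wells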
# A number is an active result; i = inactive; nt = no result shown. Rows were chosen to be rich in hits. Some 4.6% of all compounds tested hit in one or more screens of this group.
SMILES,OX1R antag-1,GPR7 antag,TAAR1 ag,OX1R antag-2,TAAR1 antagonist,CHO parental Ca
Cc1ccc(S(=O)(=O)Nc2nc(C)cc(NN)n2)cc1,i,i,i,i,i,i
Cc1nc(C(=O)O)nn1-c1ccc([N+](=O)[O-])cc1,46,i,i,i,i,i
COc1ccc(C(=O)NC2CCCc3c2cnn3-c2cccc(C)c2C)o1 (stereo unspecified),68.1,i,i,i,i,i
O=C(/C=C/c1cccc([N+](=O)[O-])c1)c1ccc([N+](=O)[O-])o1,i,nt,49.8,i,68.0,i
CCCCNC(=O)c1cc2nc3c(c(C(F)(F)F)n2n1)CCc1ccccc1-3,i,i,i,i,i,i
COc1ccc(S(=O)(=O)Nc2cccc3c2O[C@H](CN(C)S(=O)(=O)c2ccc(Cl)cc2)[C@H](C)CN([C@H](C)CO)C3=O)cc1,i,nt,i,i,i,i
CCOc1ccc(S(=O)(=O)NCCC(=O)NCC(c2ccc(OC)cc2)N2CCCC2)cc1 (stereo unspecified),i,nt,i,i,i,i
Cc1ccc(C(=O)NC(C)CCc2ccccc2)cc1S(=O)(=O)N1CCOCC1 (stereo unspecified),i,nt,i,i,i,i
O=C(/C=C/c1ccc(Cl)c([N+](=O)[O-])c1)Nc1ccc(N2CCCC2)cc1,i,i,i,i,i,i
O=C(CSc1nnc(-c2ccccc2)n1Cc1ccco1)Nc1ccc2c(c1)OCCO2,48,i,i,i,i,i
O=C(Cn1cnc2ccccc21)N/N=C/c1ccccn1,i,i,i,i,i,i
C[C@H](CO)N1C[C@H](C)[C@@H](CN(C)C(=O)Nc2ccccc2)Oc2c(NC(=O)Nc3ccc(C(F)(F)F)cc3)cccc2C1=O,i,nt,i,i,49.4,i
CCOC(=O)c1c(C)[nH]c(C(=O)COC(=O)C2CC(=O)N(Cc3ccccc3)C2)c1C (stereo unspecified),i,i,i,i,i,i
CC1CC(C)CN(C(=O)c2ccc3c(c2)N(Cc2ccccc2)CCS3)C1 (stereo unspecified),i,i,nt,i,nt,47.0
O=C(C(=O)N1CCCCCC1)c1c[nH]c2ccccc12,nt,i,i,nt,i,nt
O=C1CSC(c2cccc([N+](=O)[O-])c2)N1C1CC2CCC1C2 (stereo unspecified),i,i,i,i,i,i
COc1cccc(C(C(=O)NC2CCCCC2)N(C(=O)c2ccco2)c2ccccc2OC)c1 (stereo unspecified),i,i,i,i,i,i
CC(C)NC(=O)Nc1cccc2c1O[C@H](CN(C)C(=O)Nc1ccc(C(F)(F)F)cc1)[C@@H](C)CN([C@H](C)CO)C2=O,i,nt,i,i,i,i
COc1ccc(C(=O)Nc2cc3c(cc2OC)CCCC3)cc1Br,72,i,i,i,i,31
O=C(CCN1C(=O)c2ccc([N+](=O)[O-])cc2C1=O)Nc1nccs1,72,i,i,i,i,i
CCCCN(C)Cc1c(O)ccc2c(=O)c(-c3ccccc3OC)coc12,i,i,i,i,i,i
CSc1sc(-c2n[nH]c(=S)n2C)c2c1C=CCC2,i,i,i,i,i,i
Cc1nnsc1SCCNC(=O)Nc1ccc(Cl)cc1,i,i,i,36.5,i,40.5
Cc1cc(C)c(N=C2C(=O)Nc3ccccc32)c(C)c1,38,i,i,i,i,i
C=CCn1c(C)cc(C(=O)CSc2nc3ccccc3[nH]2)c1C,42.1,i,i,46.4,59.8,i
SMILES,OX1R antag-1,GPR7 antag,TAAR1 ag,OX1R antag-2,TAAR1 antagonist,CHO parental Ca
CCCN1CCCC[C@H]1C(=O)Nc1c(C)cccc1C,i,nt,i,i,i,i
O=C(CNC(=O)c1ccccc1Cl)NCCc1cccs1,i,nt,39.9,i,i,i
O=C(CNC(=O)c1ccc(Cl)cc1Cl)OCN1C(=O)c2ccccc2C1=O,i,nt,i,i,i,i
CC(C(=O)Nc1ccccc1Br)c1ccc([N+](=O)[O-])cc1 (stereo unspecified),i,i,i,i,i,i
O=C(/C=C/c1cccc([N+](=O)[O-])c1)N1CCN(c2ccccc2F)CC1,i,i,i,i,i,i
O=C(CSCc1ccccc1Br)N/N=C/c1ccc2c(c1)OCO2,i,i,i,i,i,i
CCN(c1ccccc1)S(=O)(=O)c1ccc(OC)c(NC(=O)CN2C(=O)NC(C)(C)C2=O)c1,i,nt,i,i,i,i
CCCNC(=O)/C(C#N)=C1\N=C(NC(=O)c2ccco2)c2ccccc21,46.6,i,i,i,i,i
O=C(CSc1nc2ccccc2c(=O)[nH]1)Nc1ccc(C(=O)O)cc1,i,20.1,i,i,i,i

# Source: PubChem BioAssay
